The subject of series [1] is B16. Description: Antitumor activity against mouse B16 cells allografted mouse assessed as host survival at 42 mg/kg, ip qd for 9 days relative to control. In kind it is functional. The conditions noted are these: route intraperitoneal. Put shortly: (§1)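 B16 melanoma-bearing mice given drug ip once daily for 9 days, starting 24 h after tumor implantation. Read-out is average survival in days, expressed as %T/C = (average survival of treated mice)/(average survival of control mice) × 100.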

In series [2] the test system is B16. The series is described as follows: Antitumor activity against mouse B16 cells allografted mouse assessed as host survival at 70 mg/kg, ip qd for 9 days relative to control. In kind it is functional. Conditions: route intraperitoneal. An outline of the steps: as §1
Series [3] concerns P388. The series is described as follows: Antitumor activity against mouse P388 cells allografted mouse assessed as host survival at 80 mg/kg, ip qd for 9 days relative to control. In kind it is functional. The conditions noted are these: route intraperitoneal. An outline of the steps:
(§2)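 NCI protocol: groups of five to ten mice inoculated ip with approximately 10^6 P-388 or L1210 cells. Drug given over a range of dose levels starting 24 h after implantation, once daily for 9 consecutive days. Survival expressed as %T/C = (average survival of treated)/(average survival of control) × 100.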

Series [4] concerns Mus musculus. The series is described as follows: Toxicity in mouse B16 cells allografted mouse at 70 mg/kg, ip qd for 9 days. Format: organism-based. Also noted: dose 70 mg/kg, route intraperitoneal. The conditions noted are these: in vivo, 216 h. An outline of the steps: (§3)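 Mice bearing B16 melanoma, dosed ip once daily for 9 days from 24 h after tumor implantation. Toxicity is recorded as the average body weight change at the end of drug treatment.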

Series [5] concerns Mus musculus. The series is described as follows: Toxicity in mouse B16 cells allografted mouse at 116.7 mg/kg, ip qd for 9 days. In kind it is organism-based. Also noted: dose 116.7 mg/kg, route intraperitoneal. The conditions noted are these: in vivo, 216 h. Put shortly:
as §3

Series [6] deals with Mus musculus. Description: Toxicity in mouse L1210 cells allografted mouse at 90 mg/kg, ip qd for 9 days. Format: organism-based. Also on record: dose 90 mg/kg, route intraperitoneal. The conditions noted are these: in vivo, 216 h. Put shortly: (§4)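 NCI protocol. Groups of five to ten mice were inoculated intraperitoneally with about 10^6 tumor cells. Drug was given ip once daily for 9 consecutive days, starting 24 h after tumor implantation, over a range of dose levels. Toxicity was read as the average body weight change at the end of drug treatment.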

In series [7] the test system is B16. The series is described as follows: Antitumor activity against mouse B16 cells allografted mouse assessed as host survival at 116.7 mg/kg, ip qd for 9 days relative to control. Conditions: route intraperitoneal. Format: functional. Put shortly: as §1
Series [8] has as its system Mus musculus. The series is described as follows: Toxicity in mouse B16 cells allografted mouse at 42 mg/kg, ip qd for 9 days. Format: organism-based. Also on record: dose 42 mg/kg, route intraperitoneal. Conditions: in vivo, 216 h. Put shortly: as §3
The test system of series [9] is L1210. Description: Antitumor activity against mouse L1210 cells allografted mouse assessed as host survival at 90 mg/kg, ip qd for 9 days relative to control. In kind it is functional. Conditions: route intraperitoneal. An outline of the steps:
as §2

Series [10] has as its system P388. Description: Antitumor activity against mouse P388 cells allografted mouse assessed as host survival at 70 mg/kg, ip qd for 9 days relative to control. In kind it is functional. The conditions noted are these: route intraperitoneal. An outline of the steps:
as §2

Series [11] has as its system Mus musculus. The series is described as follows: Toxicity in mouse L1210 cells allografted mouse at 70 mg/kg, ip qd for 9 days. Conditions: in vivo, 216 h. In kind it is organism-based. Also noted: dose 70 mg/kg, route intraperitoneal. An outline of the steps:
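Groups of five to ten mice were inoculated ip with about 10^6 L1210 cells and dosed once daily for 9 consecutive days beginning 24 h post-implantation. Toxicity was taken as the average body weight change at the end of drug treatment.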

For series [12], the system named is L1210. The series is described as follows: Antitumor activity against mouse L1210 cells allografted mouse assessed as host survival at 80 mg/kg, ip qd for 9 days relative to control. In kind it is functional. The conditions noted are these: route intraperitoneal. Put shortly:
as §2

Series [13] concerns Mus musculus. The series is described as follows: Toxicity in mouse P388 cells allografted mouse at 70 mg/kg, ip qd for 9 days. In kind it is organism-based. Also noted: dose 70 mg/kg, route intraperitoneal. The conditions noted are these: in vivo, 216 h. An outline of the steps:
as §4

Series [14] deals with Mus musculus. The series is described as follows: Toxicity in mouse P388 cells allografted mouse at 80 mg/kg, ip qd for 9 days. Format: organism-based. Also noted: dose 80 mg/kg, route intraperitoneal. The conditions noted are these: in vivo, 216 h. An outline of the steps:
as §4

Series [15] concerns Mus musculus. The series is described as follows: Toxicity in mouse P388 cells allografted mouse at 90 mg/kg, ip qd for 9 days. In kind it is organism-based. Also noted: dose 90 mg/kg, route intraperitoneal. The conditions noted are these: in vivo, 216 h. An outline of the steps: as §4
Series [16] relates to P388. Description: Antitumor activity against mouse P388 cells allografted mouse assessed as host survival at 90 mg/kg, ip qd for 9 days relative to control. In kind it is functional. Conditions: route intraperitoneal. Put shortly:
as §2

In series [17] the test system is Mus musculus. The series is described as follows: Toxicity in mouse L1210 cells allografted mouse at 80 mg/kg, ip qd for 9 days. In kind it is organism-based. Also on record: dose 80 mg/kg, route intraperitoneal. The conditions noted are these: in vivo, 216 h. Put shortly: as §4
Series [18] has as its system L1210. Description: Antitumor activity against mouse L1210 cells allografted mouse assessed as host survival at 70 mg/kg, ip qd for 9 days relative to control. Format: functional. Conditions: route intraperitoneal. An outline of the steps:
as §2

The test system of series [19] is B16. Description: Antitumor activity against mouse B16 cells allografted mouse assessed as host survival at 130 mg/kg, ip qd for 9 days relative to control. Format: functional. Conditions: route intraperitoneal. An outline of the steps:
as §1

Series [20] relates to Mus musculus. Description: Toxicity in mouse B16 cells allografted mouse at 360 mg/kg, ip qd for 9 days. Format: organism-based. Also on record: dose 360 mg/kg, route intraperitoneal. The conditions noted are these: in vivo, 216 h. Put shortly:
as §3

The subject of series [21] is L1210. Description: Antitumor activity against mouse L1210 cells allografted mouse assessed as host survival at 100 mg/kg, ip qd for 9 days relative to control. In kind it is functional. The conditions noted are these: route intraperitoneal. Put shortly: as §2
For series [22], the system named is B16. Description: Antitumor activity against mouse B16 cells allografted mouse assessed as host survival at 216 mg/kg, ip qd for 9 days relative to control. Format: functional. Conditions: route intraperitoneal. An outline of the steps: as §1
In series [23] the test system is Mus musculus. The series is described as follows: Toxicity in mouse B16 cells allografted mouse at 130 mg/kg, ip qd for 9 days. Format: organism-based. Also on record: dose 130 mg/kg, route intraperitoneal. The conditions noted are these: in vivo, 216 h. Put shortly: as §3
The nature of series [24]: Binding affinity to synthetic melanin at 5.8 mg/100 mL after 15 mins by UV-spectroscopic analysis. Format: physicochemical. Conditions: 0.25 h. Put shortly: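 Synthetic melanin was made from DL-Dopa with tyrosinase in 0.1 M phosphate pH 6.6 at 37 °C for 4 h. Melanin suspension (1.1 mg dry weight) was mixed with phosphate buffer (0.05 M, pH 6.4, 5% Me2SO), water, and 1 mL of drug solution (5.8 mg/100 mL). The mixture was shaken 15 min at room temperature and filtered. Unbound drug in the filtrate was measured by UV against a drug-free blank.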

For series [25], the system named is Mus musculus. The series is described as follows: Toxicity in mouse B16 cells allografted mouse at 216 mg/kg, ip qd for 9 days. In kind it is organism-based. Also on record: dose 216 mg/kg, route intraperitoneal. Conditions: in vivo, 216 h. An outline of the steps: as §3
Series [26] relates to B16. The series is described as follows: Antitumor activity against mouse B16 cells allografted mouse assessed as host survival at 360 mg/kg, ip qd for 9 days relative to control. In kind it is functional. The conditions noted are these: route intraperitoneal. An outline of the steps: as §1
For series [27], the system named is P388. The series is described as follows: Antitumor activity against mouse P388 cells allografted mouse assessed as host survival at 100 mg/kg, ip qd for 9 days relative to control. In kind it is functional. The conditions noted are these: route intraperitoneal. Put shortly: as §2

Each structure is given as a SMILES string.

The T/C is the ratio of treated to control.

On to `CN(C)/N=N\c1ccnc2c(I)cccc12`, for which the results for the Survival in the series on B16 [1], in the series with B16 [2] and with B16 [7] were 20 days, 20.8 days and 19.3 days, respectively. Further, the T/C in the series with B16 [1] is given as 97%; with B16 [2], 99%; with P388 [3] it was 120%; in the series with B16 [7] it was 92%; with L1210 [9], 139%; in the series on P388 [10] it was 120%. For the same molecule, the T/C in the series with L1210 [12] was 129%; in the series with P388 [16], 116%; in the series on L1210 [18], 127%. Moreover, the Activity with Mus musculus [4] is on record as -1.5%; in the series on Mus musculus [5], -4.6%; with Mus musculus [6], -7%; in the series on Mus musculus [8], -1.3%; in the series on Mus musculus [11], 7.7%; in the series on Mus musculus [13], 8.2%. For the same molecule, the Activity in the series with Mus musculus [14] is recorded as -2.4%; in the series with Mus musculus [15], -1.6%; in the series on Mus musculus [17] it was -6.9%.
`CN(C)/N=N/c1[nH]cnc1C(N)=O` [DACARBAZINE]: the Survival in the series with B16 [19] turned out to be 22 days; with B16 [22], 22.8 days; with B16 [26] it was 16 days. The T/C is 105% with B16 [19]; 167% with L1210 [21]; 109% with B16 [22]; 76% in the series with B16 [26]; 150% in the series on P388 [27]. Also, the Activity in the series on Mus musculus [20] was -3%; with Mus musculus [23] it was -2.9%; in series [24] it was 19.3%; with Mus musculus [25] it was -3.2%.

(Values after ChEMBL document CHEMBL3244044, “Synthesis and antitumor activity of halogen-substituted 4-(3,3-dimethyl-1-triazeno)quinolines” (J Med Chem, 1978).)
